Our source for the IC50 and I50 values is ChEMBL document CHEMBL1123546, “Inhibition of cyclic nucleotide phosphodiesterases from pig coronary artery by benzo-separated analogues of 3-isobutyl-1-methylxanthine” (J Med Chem, 1986).

The target in assay [1] is cGMP-dependent 3',5'-cyclic phosphodiesterase (Homo sapiens, UniProt O00408). Description: Inhibition of Phosphodiesterase 2 from pig coronary artery. The format is tissue-based, Sus scrofa. The settings on record: target entry is the homologue from another species; read-out: I50. A digest of the protocol: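 Pooled peak II was the enzyme source, taken from DEAE-cellulose fractionation of soluble porcine coronary media plus intima homogenate (20 mM Tris-HCl pH 7.5, 2 mM Mg(OAc)2, 1 mM DTT). Hydrolysis of 1 μM cAMP ran at 30 °C for 30 min, with enzyme dilution set for 10-20% hydrolysis. Analogues were tested at 1-100 μM in 3% final Me2SO. I50 was the concentration giving 50% inhibition.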
Chain of cGMP-dependent 3',5'-cyclic phosphodiesterase (O00408 whole entry): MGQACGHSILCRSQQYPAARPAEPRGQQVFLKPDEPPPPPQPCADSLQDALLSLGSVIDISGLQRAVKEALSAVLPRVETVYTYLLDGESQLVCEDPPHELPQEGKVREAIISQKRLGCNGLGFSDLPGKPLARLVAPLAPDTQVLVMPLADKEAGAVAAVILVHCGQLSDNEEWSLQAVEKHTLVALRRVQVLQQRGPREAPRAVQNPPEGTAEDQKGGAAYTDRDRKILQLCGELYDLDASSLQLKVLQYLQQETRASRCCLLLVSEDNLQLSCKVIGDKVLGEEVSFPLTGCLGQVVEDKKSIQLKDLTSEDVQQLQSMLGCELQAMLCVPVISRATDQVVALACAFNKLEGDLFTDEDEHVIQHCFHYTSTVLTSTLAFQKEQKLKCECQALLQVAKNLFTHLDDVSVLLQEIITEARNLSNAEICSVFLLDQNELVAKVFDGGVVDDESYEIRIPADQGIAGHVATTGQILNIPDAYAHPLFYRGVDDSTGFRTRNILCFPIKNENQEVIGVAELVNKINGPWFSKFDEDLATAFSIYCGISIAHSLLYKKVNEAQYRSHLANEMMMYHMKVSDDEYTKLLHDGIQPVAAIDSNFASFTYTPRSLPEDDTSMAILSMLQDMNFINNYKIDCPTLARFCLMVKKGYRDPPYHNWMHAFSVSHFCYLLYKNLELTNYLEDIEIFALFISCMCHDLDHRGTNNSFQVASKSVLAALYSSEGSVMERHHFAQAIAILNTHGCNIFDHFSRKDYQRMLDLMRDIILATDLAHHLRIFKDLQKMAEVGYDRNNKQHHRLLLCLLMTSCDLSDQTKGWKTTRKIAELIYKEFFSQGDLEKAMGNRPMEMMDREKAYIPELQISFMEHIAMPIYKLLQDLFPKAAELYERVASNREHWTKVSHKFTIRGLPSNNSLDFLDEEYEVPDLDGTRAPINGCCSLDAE

In another assay the target is Phosphodiesterase 1 (Homo sapiens, UniProt P54750+Q01064+Q14123). Description: Inhibition of Calmodulin Sensitive Phosphodiesterase 1 from pig coronary artery. The format is tissue-based, Sus scrofa. The settings on record: target entry is the homologue from another species. A digest of the protocol:
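Media plus intima of porcine coronary artery homogenized in 20 mM Tris-HCl pH 7.5, 2 mM Mg(OAc)2, 1 mM DTT. The soluble fraction was resolved on DEAE-cellulose and peak I was pooled. Assay used 1 μM cGMP with calcium + calmodulin, 30 °C for 30 min, at 10-20% hydrolysis. Analogues were tested at 1-100 μM with 3% final Me2SO. I50 was taken as the concentration giving 50% inhibition of hydrolysis.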

Regarding `Cc1nc2cc3c(cc2[nH]1)c(=O)n(C)c(=O)n3CC(C)C`, in assay [1], the IC50 was above 50 µM. Further, on Phosphodiesterase 1, the I50 was found to be 36 µM.
Turning to `CC(C)Cn1c(=O)n(C)c(=O)c2cc3c(cc21)ncn3Cc1ccccc1`, in assay [1], the IC50 is 14 µM. The I50 at Phosphodiesterase 1 came out at 1.2 µM.
`CC(C)Cn1c(=O)n(C)c(=O)c2c1ncn2Cc1ccccc1`: the IC50 in assay [1] was 108 µM. The compound further gave an I50 at Phosphodiesterase 1 of 4.4 µM.
For `CC(C)Cn1c(=O)n(C)c(=O)c2c3ncn(Cc4ccccc4)c3ccc21`, the IC50 in assay [1] was 13 µM. This compound also gave an I50 at Phosphodiesterase 1 of 20 µM.
As for `CC(C)Cn1c(=O)n(C)c(=O)c2c3nc(C(C)(C)C)[nH]c3ccc21`, in assay [1], the IC50 came out at 44 µM. The compound also yielded an I50 at Phosphodiesterase 1 above 50 µM.
Consider `CC(C)CCn1c(=O)c2c3nc[nH]c3ccc2n(CC(C)C)c1=O`, for which, in assay [1], the IC50 was found to be 19 µM. The compound also returned an I50 on Phosphodiesterase 1 above 25 µM.
`Cc1nc2c([nH]1)c(=O)n(C)c(=O)n2CC(C)C`: in assay [1], the IC50 worked out at 68 µM. On Phosphodiesterase 1, the I50 was determined as 1.9 µM.
For `CC(C)Cn1c(=O)n(C)c(=O)c2nc[nH]c21` [ISOBUTYLMETHYLXANTHINE], in that order: 15 µM and 6.3 µM.
For `CC(C)CCn1c(=O)c2cc3nc[nH]c3cc2n(CC(C)C)c1=O`, in that order: 20 µM and above 25 µM.
Take `Cc1nc2c(ccc3c2c(=O)n(C)c(=O)n3CC(C)C)[nH]1`: the IC50 in assay [1] was above 25 µM. At Phosphodiesterase 1, this compound returned an I50 of 15 µM.
For `CC(C)Cn1c(=O)n(C)c(=O)c2c3c(ccc21)ncn3Cc1ccccc1`, in that order: 14 µM and 19 µM.
`COCc1nc2c(ccc3c2c(=O)n(C)c(=O)n3CC(C)C)[nH]1`: the IC50 in assay [1] is 66 µM. The I50 on Phosphodiesterase 1 is 54 µM.
`CC(C)Cn1c(=O)n(C)c(=O)c2cc3ncn(Cc4ccccc4)c3cc21`: the IC50 in assay [1] was determined as 27 µM. Further, the I50 at Phosphodiesterase 1 was determined as 4.9 µM.
For `COCc1nc2c([nH]1)c(=O)n(C)c(=O)n2CC(C)C`, in that order: 212 µM and 5.2 µM.
For `CC(C)Cn1c(=O)n(C)c(=O)c2c3nc[nH]c3ccc21`, in that order: 18 µM and 8.4 µM.
On to `CC(C)CCn1c(=O)c2nc[nH]c2n(CC(C)C)c1=O`, for which the IC50 in assay [1] was found to be 17 µM. Moreover, the I50 on Phosphodiesterase 1 was found to be 86 µM.
Turning to `CC(C)Cn1c(=O)n(C)c(=O)c2cc3[nH]c(C(C)(C)C)nc3cc21`, in assay [1], the IC50 was above 50 µM. Besides, the I50 on Phosphodiesterase 1 was found to be 41 µM.
On the same counts, the results for `COCc1nc2cc3c(=O)n(C)c(=O)n(CC(C)C)c3cc2[nH]1` are above 50 µM and 36 µM.
In the case of `CC(C)Cn1c(=O)n(C)c(=O)c2cc3[nH]cnc3cc21`, in assay [1], the IC50 worked out at 89 µM. The same compound displayed an I50 on Phosphodiesterase 1 of 40 µM.
On the same counts, the results for `CC(C)Cn1c(=O)n(C)c(=O)c2[nH]c(C(C)(C)C)nc21` are 58 µM and 1.8 µM.
